CHRM4 antagonist = antagonists of human muscarinic M4 receptor (CHRM4); P08173; inhibition, % at 3 µM; hit rate 0.73% among 360,000; CHO-hM4 cells, ACh EC80, Fluo-8 calcium fluorescence; AID 624125;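 active = inhibition above its plate's cutoff, the mean inhibition of sample wells plus 3 SD, cut at about 27% in these data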;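 also: 0% = acetylcholine EC80 with DMSO and 100% = DMSO without agonist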
Target sequence (P08173 whole entry, looked up): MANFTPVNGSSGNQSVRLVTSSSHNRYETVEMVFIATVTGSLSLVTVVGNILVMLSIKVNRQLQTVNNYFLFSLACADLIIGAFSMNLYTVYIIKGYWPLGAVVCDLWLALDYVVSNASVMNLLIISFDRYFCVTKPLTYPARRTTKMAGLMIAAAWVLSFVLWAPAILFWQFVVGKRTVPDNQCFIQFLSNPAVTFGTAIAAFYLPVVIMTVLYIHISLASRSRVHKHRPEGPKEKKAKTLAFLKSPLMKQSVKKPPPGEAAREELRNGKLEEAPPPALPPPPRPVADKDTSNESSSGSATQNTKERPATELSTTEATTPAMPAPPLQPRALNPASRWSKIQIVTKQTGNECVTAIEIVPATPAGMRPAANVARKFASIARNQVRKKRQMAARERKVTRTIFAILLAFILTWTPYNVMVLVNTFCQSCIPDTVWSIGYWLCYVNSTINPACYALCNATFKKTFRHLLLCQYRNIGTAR
M5 PAM = CHRM5 positive allosteric modulation | P08912 | CHO-K1 hM5, Fluo-8 calcium, ACh EC20 PAM; 0% = ACh EC20, 100% = ACh EC100 | activation, % at 3 µM | hit rate 0.3% among 360,000 | AID 624038;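 active = activation above the run cutoff, the mean activation of all test compounds plus 3 SD, cut at about 18% in these data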
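Probe or stimulus: acetylcholine, EC20 level; Assay system: human M5 receptor in CHO-K1 cells; Schedule: compound preincubation 140 s before EC20 acetylcholine addition; Technique: intracellular calcium via Fluo-8 fluorescence; Dosing: single-point, 3 µM nominal; Read-out basis: percent activation from peak-over-basal fluorescence ratio, scaled EC20-to-EC100 acetylcholine; Repeats: one well per compound, no replicates.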
M5 antag = blocks acetylcholine activation of human M5 receptor. P08912. CHO-hM5 cells, Fluo-8 calcium fluorescence, ACh EC80. inhibition, % at 3 µM. hit rate 0.59% among 360,000;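 active = inhibition above a per-plate cutoff, the mean of that plate's test compounds plus 3 SD, cut at about 27% in these data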;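 also: 0% = acetylcholine EC80 with DMSO and 100% = DMSO without agonist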
M4 ag = CHRM4 agonism in calcium assay. P08173. CHO-K1 hM4/Gqi5, Fluo-8 calcium fluorescence; vehicle 0%, full acetylcholine response 100%. activation, % at 3 µM. hit rate 0.14% among 360,000. AID 624127;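 active = activation above the run mean over all test wells plus 3 SD, cut at about 32% in these data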;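 also: peak over basal fluorescence ratio per well then scaled between controls; 0% = DMSO wells and 100% = acetylcholine at EC100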
CHRM5 agonist = CHRM5 agonism in calcium assay; P08912; CHO-K1 hM5 cells, Fluo-8 calcium fluorescence; 0% DMSO wells, 100% maximal acetylcholine response; activation, % at 3 µM; hit rate 0.19% among 360,000; AID 624037;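 active = activation above the run's mean over test compounds plus 3 SD, cut at about 23% in these data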;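 also: signal is peak over basal fluorescence ratio across the kinetic read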
M4 PAM = positive allosteric modulators of human muscarinic M4 receptor. P08173. CHO-K1 hM4/Gqi5, Fluo-8 calcium fluorescence, ACh EC20; 0% = ACh EC20, 100% = maximal ACh. activation, % at 3 µM. hit rate 0.4% among 360,000;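 active = activation above its plate's cutoff, the mean activation of sample wells plus 3 SD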
Numbers without * were called inactive. Shown are actives, neighbours in structure and some others; about 1.9% of the full set was active somewhere.

SMILES | CHRM4 antagonist | M5 PAM | M5 antag | M4 ag | CHRM5 agonist | M4 PAM
COc1ccc(Nc2nc(-c3cccs3)nc3ccccc23)cc1S(=O)(=O)N1CCOCC1 | 28.7* | -24.1 | 10.5 | 17.1 | -4.5 | -30.1
COCCNc1nc(N2CCCCC2)c2cnn(C)c2n1 | 2.6 | 18.3* | -25.5 | 0.5 | -1.6 | 0.1
Cc1nc2ccc(NC(=O)c3cc(S(=O)(=O)N(C)c4ccccc4)ccc3Cl)cc2s1 | 7.3 | -16.2 | 29.2* | 20.5 | 12.1 | -21.4
COc1ccc(-c2noc(CCCCC(=O)N3CCN(c4cc(C)ccc4C)CC3)n2)cc1 | 29.6* | -13.1 | 31.6* | 8.3 | 6.5 | -10.6
C/C=C(\C)C(=O)OC1[C@H](OC(C)=O)C2(CO)C(CC1(C)C)C1=CCC3C4(C)CCC(O[C@@H]5O[C@H](C(=O)O)[C@@H](O[C@@H]6O[C@H](CO)[C@@H](O)[C@H](O)[C@H]6O)[C@H](O)[C@H]5O[C@H]5O[C@H](CO)[C@@H](O)[C@H](O)[C@H]5O)[C@](C)(CO)C4CCC3(C)[C@]1(C)C[C@H]2O (stereo partly drawn) | 90.7* | -25.7 | 82.5* | 133.4* | 91.8* | -19.4
O=C(Nc1ccc(N2CCN(C(=O)c3ccco3)CC2)c(Cl)c1)c1cc2ccccc2o1 | 51.2* | -23.0 | 30.5* | 18.3 | 1.8 | -16.2
Cc1ccccc1OCCn1cc(C(=S)N2CCCC2)c2ccccc21 | -6.8 | -15.2 | -8.7 | 0.5 | -6.1 | -2.8
COc1ccc(NC(=S)N2CCC(N(C)CC3CCCO3)CC2)cc1Cl (stereo not drawn) | 2.0 | -2.7 | 6.5 | 0.7 | -6.1 | 0.3
CCn1c(COc2ccc3ccccc3c2C)nnc1SCC(=O)Nc1cccc(C(=O)O)c1 | -9.5 | 8.3 | 1.7 | -0.2 | -1.0 | 25.2*
O=C(Nc1cccnc1)c1ccc(-c2ccccc2)cc1 | 4.3 | -9.0 | 3.9 | 5.3 | -1.3 | -9.6
COc1cc2c(cc1OC)C(c1cccc(Br)c1)NC(=O)C2 (stereo not drawn) | 5.1 | 24.0* | -12.0 | 0.7 | 11.3 | -9.2
c1cc2cc(CNc3nc(NCC4CC4)nc4ccsc34)ccc2o1 | 5.1 | -9.6 | 15.6 | 10.2 | 3.3 | -6.4
Clc1ccc(-n2ncc3c(NCC4CCCO4)ncnc32)cc1 (stereo not drawn) | 36.8* | -2.3 | -4.9 | 2.5 | 3.6 | -15.9
CN(C)c1ccc(-c2csc(C(O)c3ccc(F)cc3)n2)cc1 (stereo not drawn) | 10.1 | -16.9 | -5.2 | 59.6* | 29.6* | -13.0
Cc1ccc2c(c1)NC(=O)[C@@]1(C)[C@@H](c3ccccc3)[C@H]3COc4ccccc4[C@@H]3N1C2=O | 6.2 | -0.7 | 0.1 | 0.7 | -0.8 | -9.1
Oc1ccc(-c2[nH]ncc2-c2cnn(-c3ccccc3)c2)c(O)c1 | -0.2 | 2.7 | 11.9 | 1.2 | -2.8 | 1.1
CCOc1cc(/C=C2\CCn3c2nc2cc(Cl)ccc2c3=O)ccc1O | 3.6 | -7.2 | 10.4 | 0.6 | -2.2 | -1.6
CC1(C(=O)Nc2ccc(Cl)c(Cl)c2)CCN1Cc1cc2ccccc2o1 (stereo not drawn) | -7.8 | -0.6 | -3.5 | -0.7 | -0.3 | 0.6
OC(CNCC#Cc1ccccc1)c1ccccc1 (stereo not drawn) | -8.4 | 0.1 | 4.6 | 1.3 | -1.4 | -0.3
COc1cc(C#Cc2c(-c3cncn3C)n(C)c3ccc(-c4ccc(CN5CCOCC5)cc4)cc23)cc(OC)c1 | 29.8* | -4.9 | 6.8 | 5.2 | -2.2 | -9.8
Cc1cccc(-c2nnc3n2N=C(c2ccccc2)CS3)c1 | -0.4 | -7.2 | 8.2 | 2.8 | -4.6 | 4.6
CCOc1ccccc1N(C)C(=O)CCS(=O)(=O)c1ccc2c(c1)NC(=O)C(C)S2 (stereo not drawn) | -6.3 | -7.7 | 7.2 | 6.8 | -1.4 | 1.9
O=[N+]([O-])c1cc([N+](=O)[O-])c(Oc2cccc3ccccc23)cc1NN1CCCCC1 | -2.7 | 8.6 | -13.2 | 1.9 | 3.4 | 30.5*
CN1CCC(=C2c3ccccc3C(O)c3ccccc32)CC1 (stereo not drawn) | 96.2* | -18.6 | 98.7* | 2.4 | -7.1 | -20.0
O=[N+]([O-])c1cnc(Sc2ccncn2)c([N+](=O)[O-])c1 | -7.9 | -1.1 | -4.4 | 3.3 | 2.6 | -3.1
SMILES | CHRM4 antagonist | M5 PAM | M5 antag | M4 ag | CHRM5 agonist | M4 PAM
CCC(CC)c1nnc(NC(=O)CCc2ccccc2)s1 | -3.8 | -0.9 | 8.3 | -0.1 | 3.3 | 15.1*
O=C(O)c1ccccc1C(=O)c1ccc(N2CCCC2)c([N+](=O)[O-])c1 | -6.0 | 3.6 | -9.8 | 0.9 | -2.1 | 6.1
O=C(Nc1ccccc1-c1ccccc1)C1CCC1 | -8.9 | -0.4 | 2.0 | 53.7* | -3.7 | 1.7
COc1cccc(NC(=O)CN(C)CC(=O)NCc2ccco2)c1 | 2.8 | -4.1 | 7.0 | 0.7 | -0.6 | 3.8
CC(C)[N+](C)(CCOC(=O)C1c2ccccc2Oc2ccccc21)C(C)C | 99.7* | -18.2 | 98.5* | -0.1 | -1.6 | -17.8
O=C(CN(Cc1ccco1)C(=O)c1cc(=O)[nH]c2ccccc12)Nc1ccccc1C(F)(F)F | 2.5 | -4.0 | 9.1 | 2.5 | 2.0 | 10.3
Cc1cccc(NC(=O)CSc2nccn2Cc2ccco2)c1C | 2.4 | 19.9* | -37.2 | 1.4 | -2.2 | 18.5*
CC(C)CNC(=S)NNC(=O)CC(C)O (stereo not drawn) | 4.5 | 18.3* | -1.2 | -0.1 | -2.2 | -4.8
CC(=O)N1CCOc2ccc(S(=O)(=O)N(C)c3ccc(C)cc3)cc21 | 29.1* | -8.4 | 5.9 | 6.4 | -4.0 | 2.2
CN1CCN(c2ccccc2NC(=O)COc2ccc(Cl)cc2)CC1 | 4.5 | -3.5 | 13.0 | 4.5 | -8.3 | -0.1
O=C1CC(=C(c2ccccc2)c2ccccc2)C(=O)N1CCCCN1CCN(c2cccc(Cl)c2)CC1 | 39.8* | -18.1 | 11.1 | -2.2 | -8.2 | -19.6
COc1ccc(CC(=O)NC(=S)Nc2cccc(C)c2)cc1 | 5.4 | 5.2 | 5.5 | 29.1 | 29.6* | -19.9
COc1cc2ncnc(NCc3ccccc3)c2cc1OC | -0.4 | -4.0 | 11.5 | 1.8 | -3.5 | 2.0
O=C(COc1ccc(F)cc1Br)NCCCN1CCCC1=O | 2.1 | -2.2 | 7.7 | 0.1 | 3.0 | 3.1
COc1c2ccc(OCC/C(C)=C/C(=O)C=C(C)C)cc2nc2occc12 | -15.0 | 20.4* | -4.0 | 1.8 | 2.2 | 9.8
Nc1nonc1-n1nnc(C(=O)N/N=C/c2cccs2)c1-c1ccc2c(c1)OCO2 | -11.3 | -1.6 | -21.1 | 68.7* | 56.7* | -4.3
COc1cc(CNCCO)ccc1OCCc1ccccc1 | 28.7* | 4.8 | 22.8 | 7.9 | 5.3 | 20.5*
COc1ccc(-c2nc3ncccc3o2)cc1NC(=O)c1ccco1 | 13.5 | 1.2 | 3.3 | 0.1 | -1.3 | -6.5
CC(=O)Nc1ccc(S(=O)(=O)NC(C(=O)O)C(C)O)cc1 (stereo not drawn) | 9.2 | 7.9 | -1.3 | 0.3 | -0.8 | -1.2
COc1ccc2c(c1)Cc1sc(NC(=O)c3ccccc3)nc1-2 | -8.5 | 4.0 | 3.2 | 4.8 | 4.8 | 17.5*
